# RBBP9 inh = inhibitors of human serine hydrolase RBBP9; recombinant RBBP9, FP-Rh probe fluorescence polarization; AID 1515; inhibition, % at 7.94 µM; 0.2% of 220,000 active;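 active = inhibition above the campaign mean of all tested compounds plus 3 SD, cut at about 14% in these data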;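 note: plate controls were DMSO wells with RBBP9 for no effect and wells lacking RBBP9 protein for full effect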
# Target sequence (O75884 whole entry, looked up): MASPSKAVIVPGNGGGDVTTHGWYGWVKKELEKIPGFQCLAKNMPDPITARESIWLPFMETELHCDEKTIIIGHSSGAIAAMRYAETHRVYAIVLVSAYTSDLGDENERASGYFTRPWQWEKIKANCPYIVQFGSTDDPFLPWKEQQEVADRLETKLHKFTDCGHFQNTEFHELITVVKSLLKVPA
#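 System: RBBP9 protein / Quantity: 2.5 µM RBBP9 dispensing solution, before mixing / Also added: Serine-hydrolase probe FP-Rh, 375 nM pre-mixing / Dosing: 7.94 µM single dose, 0.794% DMSO / Timing: enzyme-compound preincubation 30 min, then probe labeling 45 min, 25 °C / Signal: FP readout at 525/598 nm / Controls: DMSO-treated enzyme wells and wells lacking RBBP9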
# 14-3-3 Bad inh = disrupts binding of bovine 14-3-3 zeta to phospho-Bad peptide | P63103 | TR-FRET 14-3-3zeta/Dy647-pBad peptide displacement, 1 h | inhibition, % at 21.7 µM | 0.71% of 220,000 active | AID 781;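 active = inhibition above about 70%, limit read from the data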;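 note: 0% = full 14-3-3 plus peptide FRET controls and 100% = background without 14-3-3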
# Target sequence (P63103 whole entry, looked up): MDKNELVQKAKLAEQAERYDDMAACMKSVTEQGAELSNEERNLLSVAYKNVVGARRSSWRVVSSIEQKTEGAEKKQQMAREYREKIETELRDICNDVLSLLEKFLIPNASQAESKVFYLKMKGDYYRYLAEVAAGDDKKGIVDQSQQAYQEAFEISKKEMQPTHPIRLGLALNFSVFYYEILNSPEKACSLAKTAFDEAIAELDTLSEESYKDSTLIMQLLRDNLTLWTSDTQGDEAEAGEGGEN
# Wee1 stabilizer = blocks degradation of human Wee1 kinase; HeLa Luc-Wee1K328M stability, luciferase luminescence; 100% = proteasome inhibitor MG132 effect; P30291; 1.2% of 220,000 active; reporter increase, % at 5 µM; AID 1321;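 active = activation above the mean of all tested compounds plus 3 SD, set per screening run, cut at about 8.8% in these data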;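 note: cells exposed to compound for 20 h before luminescence read; 0% = DMSO alone and 100% = MG132 at 30 µM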
# NCF1 inh = inhibitors of human p47phox binding; P14598; p47phox/p22phox peptide binding, fluorescence polarization, 2 h; inhibition, % at 24.7 µM; 0.53% of 220,000 active;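 note: 0% = p47phox with labelled peptide and 100% = labelled peptide alone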
# eIF4E 4G PPI = inhibitors of eIF4E and eIF4G interaction in translation initiation; P63073+Q04637; TR-FRET eIF4E-eIF4GI(517-606) binding, 2 h; inhibition, % at 21.7 µM; 0.37% of 220,000 active;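 note: 0% = full FRET control wells and 100% = background wells lacking eIF4GI fragment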
# Wee1 stab conf = confirmation of human Wee1 degradation inhibitors; HeLa Luc-Wee1K328M degradation, luminescence; vehicle 0%, proteasome-blocked wells 100%; shares compounds with Wee1 stabilizer; 4% of 1,100 active; activation, % at 5 µM; AID 1410; in the data active = activation above about 8.9%
# The depositor's hits bear a star; · = no result shown. Only some compounds are listed: those with a hit (about 2.8% of all), similar ones and a draw of the others.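 Rule for the calls, unless noted: active = inhibition above about 30% (limit read from the data); inactive = the rest.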
SMILES,RBBP9 inh,14-3-3 Bad inh,Wee1 stabilizer,NCF1 inh,eIF4E 4G PPI,Wee1 stab conf
Cc1ccc(NC(=O)COC(=O)CNC(=O)c2ccc(Br)cc2)c(C)c1,-2,-13,14*,-8,-14,1
CCOCCCNC(=S)N1C2CCC1CC(NC(=O)NC13CC4CC(CC(C4)C1)C3)C2 (stereo unspecified),9,-22,12*,-2,-4,5
Nc1cc(F)ccc1N1CCCCCC1,-5,4,-3,12,2,·
NC(=O)c1ccc(/C(N)=N/S(=O)(=O)c2cc(C(F)(F)F)cc(C(F)(F)F)c2)cc1,-4,-2,-1,-8,-3,·
CN(Cc1c(F)cccc1Cl)c1ccc(S(=O)(=O)N2CCOCC2)cn1,-4,18,12*,8,3,3
CN(C)CCN(C(=O)c1ccc(N2C(=O)CCC2=O)cc1)c1nc2cc3c(cc2s1)OCCO3,-3,3,-1,·,2,·
Cc1cc(N/C=C(\C#N)S(=O)(=O)c2ccc(Cl)cc2)nc(C)n1,-2,0,1,2,0,·
CCOC(=O)c1c(C)n(C)c2cc([N+](=O)[O-])c(O)c([N+](=O)[O-])c12,-4,-6,0,-5,5,·
CC(C)CC(=O)NS(=O)(=O)c1ccc(NS(C)(=O)=O)cc1,-6,-3,-2,-6,0,·
O=C(COc1ccc(CO)cc1Cl)Nc1ccc(F)cc1,8,-10,16*,-10,-2,-5
CCOc1ccccc1NC(=O)Nc1cccc(NC(C)=O)c1,-1,-3,2,-11,0,·
COc1ccc(-c2noc(CSc3nc(-c4ccccc4)cc(=O)[nH]3)n2)cc1OC,0,·,14*,14,·,0
O=C1CC(NNC(=O)c2cccc(F)c2)C(=O)N1 (stereo unspecified),-1,3,0,-6,-3,·
COc1ccc(/C=N/NC(=O)c2ccc3ccccc3c2)cc1OS(=O)(=O)c1ccc(NC(C)=O)cc1,-47,6,14*,-8,-6,13*
Cc1ccccc1CNCc1cccnc1,4,-5,0,5,-5,·
COc1ccc(-n2c(CSc3nc(C)cc(C)n3)nnc2SCC(=O)Nc2nccs2)cc1,-4,-6,-1,-3,-12,·
O=c1/c(=C/c2cn(-c3ccccc3)nc2-c2ccc(F)cc2)sc2nc3ccccc3n12,3,-2,-1,2,5,·
COc1cc(C(=O)c2c(C)c(CCC#N)n3ccccc23)cc(OC)c1OC,-3,-3,3,-6,0,·
CC(C)(C)CC(=O)Nc1nnc(SCC(=O)Nc2ccccc2F)s1,0,-11,-1,2,3,·
C=CCCN(C(C(=O)OC)C(C)C)S(=O)(=O)c1ccccc1Br (stereo unspecified),·,-1,·,-12,-2,·
Cc1ccccc1CN(c1ccc(C(=O)N2CCc3ccccc3C2)cc1)S(C)(=O)=O,-4,2,-2,-9,-9,·
O=C1CC(C(=O)O)c2ccccc2N1 (stereo unspecified),0,-8,-2,-1,-2,·
O=C(O)c1ccc(/C=N/Nc2ccc(C(F)(F)F)cn2)cc1,-5,-6,13*,-2,-6,-2
CC1CCCN(C(=O)COc2ccc(Nc3ccccc3)cc2)C1 (stereo unspecified),-5,-11,4,-10,-6,·
O=C(CSc1ncc(-c2ccccc2)[nH]1)Nc1cccc(O)c1,8,-13,1,-18,-3,·
SMILES,RBBP9 inh,14-3-3 Bad inh,Wee1 stabilizer,NCF1 inh,eIF4E 4G PPI,Wee1 stab conf
Cc1nc2ccccc2n1CCN1CCOCC1,-3,20,12*,-7,3,-1
Cc1ccc(/C=C/C(=O)Nc2nnc(SCc3ccc(C#N)cc3)s2)o1,-3,4,-4,-17,-2,·
Cc1ccc(O)c(NC(=O)c2cc([N+](=O)[O-])ccc2Cl)c1,2,-2,11*,-2,1,4
C=CCn1c(SCC(=O)Nc2ccccc2CC)nnc1-c1ccncc1,-10,0,13*,-7,-2,3
FC(F)(F)c1ccc(NC(=S)NCc2ccccc2)cc1,0,-8,19*,-3,-6,0
COc1ccc(/C=N/N=C(\N)c2nonc2N)cc1OC,-7,-13,11*,2,-3,0
Cc1ccc(-n2c(O)c(C=Nc3ccccc3-c3n[nH]c(=S)[nH]c3=O)c3ccccc3c2=O)cc1C,-13,-5,-4,-20,9,·
NS(=O)(=O)c1cccc(NC(=O)CSc2nnc(C3CC3)n2Cc2ccccc2)c1,-1,-6,1,-3,0,·
CCN1CCN(c2nc(Nc3ccc(OC)cc3)nc(N)c2[N+](=O)[O-])CC1,1,-7,12*,-2,-1,1
Cc1cc(N2CCN(C(c3ccccc3)c3ccc(Cl)cc3)CC2)n2ncnc2n1 (stereo unspecified),-9,6,12*,-7,1,-1
C=C(C)CNC(=S)N/N=C/c1c(F)cccc1F,0,-10,14*,-10,0,0
COc1ccccc1-c1nnc(-c2ccc(N3CCOCC3)cc2)o1,-1,-9,15*,-16,0,-1
OC1CCN(C(=S)NCCc2ccccc2)CC1,-3,-13,1,-10,-6,·
CCOc1ccccc1NC(=O)Nc1cccc(C(C)=O)c1,-7,-10,15*,-21,-7,2
COc1cc(NC(C)=O)ccc1-c1cc2ccccc2oc1=O,-5,12,15*,11,-2,0
O=C(/C=C/c1ccccc1)Nc1ccc(Cl)cn1,1,-4,11*,-14,1,9.0*
CCOC(=O)c1c(C)[nH]c(C(=O)N/N=C\c2ccccc2O)c1C,3,10,12*,8,4,9
O=C(NC1CCN(Cc2nnnn2CCc2ccccc2)CC1)c1ccccc1F,-6,11,12*,-5,-6,-1
CN(C)Cc1c(O)ccc2c3c(c(=O)oc12)CCCCC3,5,7,-1,-4,3,·
COC(=O)C1CCN(C(=O)/C=C/c2ccc(OC)cc2)CC1,0,-7,11*,0,-4,10*
CC(=O)Nc1ccc(S(=O)(=O)Nc2nc3cc4c(cc3nc2Cl)OCCO4)cc1,-6,4,11*,4,2,5
O=C(c1ccc(C(F)(F)F)cc1)C1CCCN(C(=O)CN2CCCC2=O)C1 (stereo unspecified),-2,-5,0,-6,0,·
COc1cccc(CNCc2cccnc2)c1OCc1ccccc1,6,33,13*,-3,1,-1
COc1ccccc1-c1nnc(Nc2nc3c(OC)cccc3s2)o1,-9,-8,15*,-42,-2,4
Cc1ccc(-n2ccnc2SCC(=O)O)cc1C,-9,-1,2,-19,3,·
O=C(CN1CCC(n2nnc3cc(C(F)(F)F)ccc32)CC1)Nc1ccc2c(c1)OCCO2,-2,-11,15*,-9,-3,2

# Source: PubChem (several laboratories)
